Test results: ChEMBL document CHEMBL4196093, “Small-Molecule Activator of UNC-51-Like Kinase 1 (ULK1) That Induces Cytoprotective Autophagy for Parkinson's Disease Treatment” (J Med Chem, 2018)

Experiments:
[1] = target: T1, Serine/threonine-protein kinase ULK1 (Homo sapiens) (UniProt O75385); test: Induction of ULK1-mediated autophagy in human SH-SY5Y cells at 1 uM after 6 hrs by MDC-staining based flow cytometric analysis relative to control; assay type: cell-based
T1 sequence (whole entry): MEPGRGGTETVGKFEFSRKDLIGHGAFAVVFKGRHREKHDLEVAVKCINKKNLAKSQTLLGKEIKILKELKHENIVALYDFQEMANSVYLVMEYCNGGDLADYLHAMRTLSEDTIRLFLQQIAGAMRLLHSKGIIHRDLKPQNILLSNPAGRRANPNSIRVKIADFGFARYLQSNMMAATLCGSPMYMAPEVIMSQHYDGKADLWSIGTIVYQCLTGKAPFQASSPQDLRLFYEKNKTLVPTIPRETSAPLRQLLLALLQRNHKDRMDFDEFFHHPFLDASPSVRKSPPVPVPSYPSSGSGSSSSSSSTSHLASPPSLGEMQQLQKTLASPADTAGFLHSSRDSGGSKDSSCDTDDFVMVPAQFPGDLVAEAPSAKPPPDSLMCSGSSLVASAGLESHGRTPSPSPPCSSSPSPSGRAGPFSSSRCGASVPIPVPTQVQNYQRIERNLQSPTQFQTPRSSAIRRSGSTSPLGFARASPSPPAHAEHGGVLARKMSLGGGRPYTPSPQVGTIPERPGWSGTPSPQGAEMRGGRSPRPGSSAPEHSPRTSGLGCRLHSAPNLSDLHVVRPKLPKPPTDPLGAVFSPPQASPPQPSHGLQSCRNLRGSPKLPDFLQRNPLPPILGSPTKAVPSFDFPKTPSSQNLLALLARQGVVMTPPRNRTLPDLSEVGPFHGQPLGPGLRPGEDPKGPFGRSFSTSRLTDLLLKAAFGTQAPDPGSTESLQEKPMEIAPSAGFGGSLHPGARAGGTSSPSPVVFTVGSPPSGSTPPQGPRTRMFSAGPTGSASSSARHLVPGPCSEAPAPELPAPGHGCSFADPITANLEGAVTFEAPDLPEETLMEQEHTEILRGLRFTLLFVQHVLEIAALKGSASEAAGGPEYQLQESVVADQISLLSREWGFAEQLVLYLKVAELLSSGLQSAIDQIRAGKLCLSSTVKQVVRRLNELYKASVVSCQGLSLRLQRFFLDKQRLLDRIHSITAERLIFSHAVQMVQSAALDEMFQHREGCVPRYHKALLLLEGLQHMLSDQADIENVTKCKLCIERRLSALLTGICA
In short: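 Autophagy scored as percentage of MDC-positive SH-SY5Y cells by flow cytometry after 1 µM compound; mean ± SEM.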

[2] = target: T1, Serine/threonine-protein kinase ULK1 (Homo sapiens); test: (§1) Induction of human recombinant N-terminal GST tagged-ULK1 (1 to 649 residues) kinase activity expressed in baculovirus infected insect Sf9 cells at 100 nM using MBP as substrate after 60 mins by ADP-glo assay relative to control
In short: (§2)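 Recombinant human ULK1 (10 ng) with MBP (0.1 µg/µl)/10 µM ATP and compound at 100 nM in 40 mM Tris pH 7.5, 20 mM MgCl2, 50 µM DTT, 0.1 mg/ml BSA. Incubated 60 min at room temperature; ADP-Glo luminescence read. Three independent experiments, mean ± SEM.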

[3] = target: T1, Serine/threonine-protein kinase ULK1 (Homo sapiens); test: as §1, with “(R)-2-(3-(3,5-Bis(trifluoromethyl)phenyl)thioureido)-N-(2,4-difluorophenyl)-2-phenylacetamide” for “control”; in short: as §2
[4] = target: T2, Serine/threonine-protein kinase ULK1 (Homo sapiens, UniProt O75385); test: Induction of human recombinant N-terminal GST tagged-ULK1 (1 to 649 residues) kinase activity expressed in baculovirus infected insect Sf9 cells using MBP as substrate after 60 mins by ADP-glo assay
T2 sequence (O75385 whole entry): T1 sequence (whole entry)
In short: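 ULK1 (10 ng) incubated with MBP (0.1 µg/µl)/10 µM ATP and a compound concentration series in Tris pH 7.5/MgCl2/DTT/BSA buffer for 60 min at room temperature. ADP-Glo luminescence read. EC50 derived from the curve; Emax normalized to maximal response of the reference activator.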

Row | Structure (SMILES) | Activity [1] [%] | Activity [2] [%] | fold change (FC) [3] | EC50 [4] [nM]
1 | COc1ccc(CCNC(=O)N[C@@H](C(=O)Nc2c(C)cccc2C)c2ccccc2)cc1OC | 23.2 | 144 |  | 
2 | CN1CCN(CC(OC(=O)Cc2ccccn2)c2ccccc2)CC1 (stereo not given) | 9.99 | 143 |  | 
3 | COc1ccc(N2CCN(CC(OC(=O)c3cccc(C)c3)c3ccccc3)CC2)cc1 (stereo not given) | 8.56 | 141 |  | 
4 | Cc1ccccc1NC(=O)[C@H](NCCc1ccc(O)cc1)c1ccccc1 | 21 | 158 |  | 
5 | Cc1ccccc1NC(=O)[C@H](NCCc1cc(Cl)ccc1O)c1ccccc1 | 15.3 | 146 |  | 
6 | C[C@@H](NC(=O)[C@H](NC(=S)Nc1ccccc1)c1ccccc1)c1ccccc1 | 32.2 | 169 |  | 
7 | COc1ccc(N2CCN(CC(OC(=O)c3ccc(-c4ccccc4)cc3)c3ccccc3)CC2)cc1 (stereo not given) | 9.2 | 147 |  | 
8 | COc1cccc(CCN[C@@H](C(=O)Nc2ccc(F)cc2F)c2ccccc2)c1 | 20.6 | 148 |  | 
9 | COc1ccc(NC(=O)N[C@@H](C(=O)Nc2ccccc2C)c2ccccc2)cc1 | 30.4 | 158 |  | 
10 | O=C(Nc1ccc(C(F)(F)F)cc1)N[C@@H](C(=O)Nc1cccc(Br)c1)c1ccccc1 | 33.6 | 179 |  | 
11 | COc1ccc(NC(=O)[C@H](NC(=O)NCCc2ccc(OC)c(OC)c2)c2ccccc2)cc1 | 21.1 | 141 |  | 
12 | COc1ccc(C(=O)OC(CN2CCN(c3ccc(OC)cc3)CC2)c2ccccc2)cc1 (stereo not given) | 11.2 | 155 |  | 
13 | COc1ccc(CCNC(=S)N[C@@H](C(=O)Nc2cc(C(F)(F)F)cc(C(F)(F)F)c2)c2ccccc2)cc1OC | 39 | 184 |  | 
14 | Cc1ccccc1NC(=O)[C@H](NCCc1ccc2[nH]ccc2c1)c1ccccc1 | 16.8 | 144 |  | 
15 | Cc1ccccc1NC(=O)[C@H](NC(=O)Nc1c(C)cccc1C)c1ccccc1 | 24.2 | 149 |  | 
16 | COc1ccc(N2CCN(CC(OC(=O)c3cccc(Cl)c3)c3ccccc3)CC2)cc1 (stereo not given) | 13.4 | 163 |  | 
17 | O=C(Nc1ccccc1Cl)N[C@@H](C(=O)Nc1cc(F)ccc1F)c1ccccc1 | 19.6 | 144 |  | 

Now from value to compound:

Row | Activity [1] [%] | Activity [2] [%] | fold change (FC) [3] | EC50 [4] [nM] | Structure (SMILES)
18 | 30.1 | 202 | 0.742 | 40.8 | O=C(Nc1ccc(F)cc1F)[C@H](NCCc1ccc(F)cc1)c1ccccc1
19 |  |  | 0.324 | 263 | Clc1ccc(CO[C@@H](Cn2ccnc2)c2ccc(Cl)cc2Cl)cc1
20 | 18.1 | 147 |  |  | COc1ccc(CCN[C@@H](C(=O)Nc2ccccc2C)c2ccccc2)cc1OC
21 | 38.4 | 183 |  |  | Cc1ccccc1NC(=O)[C@H](NC(=O)Nc1ccc(C(F)(F)F)cc1)c1ccccc1
22 | 10 | 151 |  |  | CN1CCN(CC(OC(=O)c2ccccc2C(F)(F)F)c2ccccc2)CC1 (stereo not given)
23 | 11.6 | 162 |  |  | COc1ccc(N2CCN(CC(OC(=O)c3cccc(C(F)(F)F)c3)c3ccccc3)CC2)cc1 (stereo not given)
24 | 12.5 | 181 |  |  | CN1CCN(CC(OC(=O)c2ccc3ncccc3c2)c2ccccc2)CC1 (stereo not given)
25 | 27.9 | 152 |  |  | COc1ccc(CCNC(=O)N[C@@H](C(=O)Nc2ccccc2Cl)c2ccccc2)cc1OC
26 | 23.4 | 161 |  |  | O=C(Nc1ccc(F)cc1F)[C@H](NCCc1cccc(F)c1)c1ccccc1
27 | 14.7 | 197 | 0.692 | 54.8 | CN1CCN(CC(OC(=O)c2ccc3c(c2)OCO3)c2ccccc2)CC1 (stereo not given)
28 | 32.9 | 176 |  |  | O=C(Nc1cccc(Br)c1)[C@H](NC(=S)Nc1ccccc1)c1ccccc1
